Screening results from PubChem.
In the library only some 3.5% were active in any assay of this set; here they are far more common.
MrgX1 allo act: allosterically activates human MrgX1 receptor signaling; 310,000 tested, 0.63% active; AID 588675; Q96LB2; B-score at 10 µM; MrgX1-HEK293, Fluo-4 calcium flux, FDSS; stronger effect = higher value;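 active = plate-corrected calcium response at least 3 library SD above typical, normal starting fluorescence, not activating the receptor alone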;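 also: compound read alongside a low EC10 to EC30 dose of BAM8-22 agonist; peak minus trough fluorescence over baseline measured at the second addition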
Target sequence (Q96LB2 whole entry, looked up): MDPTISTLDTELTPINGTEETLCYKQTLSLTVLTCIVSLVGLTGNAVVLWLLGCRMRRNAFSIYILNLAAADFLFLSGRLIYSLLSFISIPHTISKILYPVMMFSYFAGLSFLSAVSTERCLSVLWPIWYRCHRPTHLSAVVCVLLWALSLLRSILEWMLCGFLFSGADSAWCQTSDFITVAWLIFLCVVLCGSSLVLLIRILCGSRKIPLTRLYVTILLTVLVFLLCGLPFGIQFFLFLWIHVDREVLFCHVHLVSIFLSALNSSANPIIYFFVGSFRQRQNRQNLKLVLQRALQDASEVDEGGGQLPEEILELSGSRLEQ
RGS4 block: inhibitors of human RGS4. P49798. HEK293 M3R/RGS4 inducible, Fluo-4 calcium flux; stronger effect = higher value; triggered by carbachol at its EC20. B-score at 10 µM. 310,000 tested, 0.45% active. AID 463165;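 active = B-score, a plate-corrected calcium signal, over three deviations above library mean, with baseline fluorescence within five deviations of library mean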;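 also: RGS4 expression induced by doxycycline in cells with stable M3 receptor; B-score is computed from the integrated fluorescence ratio over baseline after carbachol; higher B-score means a larger calcium signal and so more RGS4 inhibition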
Target sequence (P49798 whole entry, looked up): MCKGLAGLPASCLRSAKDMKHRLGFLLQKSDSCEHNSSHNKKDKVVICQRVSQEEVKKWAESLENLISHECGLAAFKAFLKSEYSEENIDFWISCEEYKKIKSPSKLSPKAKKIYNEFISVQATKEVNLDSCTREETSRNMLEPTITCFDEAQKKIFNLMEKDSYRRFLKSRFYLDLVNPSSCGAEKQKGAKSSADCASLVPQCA
MrgX1 antag: antagonists of human MrgX1 receptor; Q96LB2; MRGX1-HEK293 calcium flux, Fluo-4, BAM8-22 antagonism; stronger effect = lower value; B-score at 10 µM; 310,000 tested, 1.3% active;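 active = calcium-response B-score plate-corrected more than 3 library SD below zero, starting fluorescence within 5 deviations, no agonist response on first addition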;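 also: peak minus trough fluorescence over baseline after final BAM8-22 challenge near maximal dose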
RGS4 pot: potentiators or activators of RGS4. B-score at 10 µM. AID 463111. 310,000 tested, 0.92% active. HEK293 M3R/inducible RGS4, carbachol calcium flux Fluo4; stronger effect = lower value;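 active = B-score of the integrated calcium signal more than 4 SD below the library mean, with starting fluorescence not abnormally high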;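 also: negative B-score means reduced calcium response which marks RGS4 activation or potentiation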
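test system = M3R-expressing HEK293 line, RGS4 induced by doxycycline | probe or stimulus = carbachol at ECmax as muscarinic agonist stimulus | timing = dye loading 30 min 37 °C, buffer rest 30 min RT | signal = calcium dye Fluo4 fluorescence | evaluation = B score from integrated fluorescence ratio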
MrgX1 agonist: agonists of human MrgX1 receptor; Q96LB2; MrgX1-HEK293 cells, Fluo-4 calcium fluorescence, agonist mode; stronger effect = higher value; B-score at 10 µM; 310,000 tested, 0.44% active; AID 588627;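 active = calcium response B-score plate-corrected fluorescence ratio at least 3 library SD, with starting fluorescence B-score inside 5 SD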
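Material – MrgX1-expressing HEK293 cells · Input – 15,000 cells seeded per well · Dosing – compound as first of three additions · Times – overnight seeding, then 1 h dark dye loading · Measured by – kinetic Fluo-4 NW fluorescence of intracellular calcium · Read-out – B-scored fluorescence response ratio · Benchmarks – positive and negative control wells on each plate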
MrgX1 antag conf: reconfirmed antagonist of human MrgX1 receptor signaling; shares compounds with MrgX1 antag; MrgX1-HEK293, BAM8-22 calcium flux, Fluo-4; stronger effect = lower value; remaining BAM8-22 calcium response % of control (stronger effect = lower value), % at 10 µM; 2,300 tested, 19% active; AID 602420;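 active = remaining agonist calcium response no higher than 100% minus 3 SD of agonist-only control wells, with starting fluorescence near control levels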;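 also: agonist BAM8-22 given at a near maximal EC90 to ECmax level; peak minus minimum fluorescence divided by baseline after agonist addition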
HEK293 Ca flux: counter-screen for MrgX1 antagonists: effect in parental HEK293 cells; fluorescence ratio F(max-min)/F0 at 10 µM; shares compounds with MrgX1 antag; AID 624111; 4,000 tested, 2% active; Fluo-4 calcium fluorescence, FDSS;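 active = duplicate-averaged calcium fluorescence ratio at least three times the standard deviation of buffer wells, a nonspecific response in parental cells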
HEK293 Ca counter: activity in parental HEK293 cells without MrgX1; shares compounds with MrgX1 antag; parental HEK293 calcium flux, Fluo-4 fluorescence ratio; stronger effect = higher value; fluorescence ratio F(max-min)/F0 at 10 µM; 4,000 tested, 0.4% active; AID 624114;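 active = calcium fluorescence ratio, averaged over duplicates, at least 3 SD of the buffer-well ratio, meaning a nonspecific response in receptor-free cells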;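 also: untransfected parental HEK293 lacking MrgX1 used as counterscreen for MrgX1 allosteric activators; fluorescence change taken during the second addition on a kinetic imager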
HEK293 Ca cntr2: counter-screen for MrgX1 activators: effect in parental HEK293 cells | shares compounds with MrgX1 antag | Fluo-4 calcium fluorescence (FDSS); stronger effect = higher value | fluorescence ratio F(max-min)/F0 at 10 µM | 4,000 tested, 8.7% active | AID 624115;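 active = calcium fluorescence ratio at least three times the spread of buffer wells, meaning a non-specific response in parental cells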
The depositor's hits bear a star; i = inactive; / = no result given.

SMILES	MrgX1 allo act	RGS4 block	MrgX1 antag	RGS4 pot	MrgX1 agonist	MrgX1 antag conf	HEK293 Ca flux	HEK293 Ca counter	HEK293 Ca cntr2
COCC(=O)Nc1ncc(S(=O)(=O)c2ccc([N+](=O)[O-])cc2)s1	i	i	i	i	i	/	/	/	/
Cc1nc(N)sc1C(=O)OCC(C)C	i	i	-8.67*	i	i	i	i	i	i
COc1ccccc1NC(=O)c1oc2ccccc2c1NC(=O)c1ccco1	i	i	-5.17*	i	i	77.1%*	i	i	i
Cc1ccc(Nc2nnc(SCC(=O)Nc3cc(C(=O)O)ccc3C)s2)c(C)c1	i	i	i	i	i	/	/	/	/
CCN(Cc1ccccc1)c1ccc(/C=C(\C#N)c2ccccn2)cc1	i	i	i	i	i	/	/	/	/
CC(=O)c1cccc(OCC(O)CNCC2COc3ccccc3O2)c1 (stereo unspecified)	i	i	i	i	i	/	/	/	/
CCN(CC(=O)Nc1ccc(NC(C)=O)cc1)C(=O)c1ccc2ccccc2c1	i	i	-5.1*	i	i	i	i	i	i
Cc1[nH]c(=O)nc(SCc2ccc(Cl)c(Cl)c2)c1C#N	i	i	-7.04*	i	i	i	i	i	i
Cn1c(C(=O)O)cnc1Sc1ncc(C(F)(F)F)cc1Cl	i	i	i	i	i	/	/	/	/
CN1CCN(C(CNC(=O)C(=O)NC2CCCCC2)c2ccc(F)cc2)CC1 (stereo unspecified)	i	i	i	i	i	/	/	/	/
COc1ccc(CN2CN=C(Nc3nc4ccccc4s3)NC2)cc1	i	i	-7.47*	i	i	57.0%*	i	i	i
Cc1nnc(NC(=O)CSc2ccc(-c3cccnc3)nn2)s1	i	i	-5.64*	i	i	i	i	i	i
O=C(CN(C(=O)CNC(=O)c1ccco1)c1cccc(F)c1)NC1CCCCC1	i	i	i	i	i	/	/	/	/
COc1ccc2c(c1)CCCN2C(N)=O	i	i	-4.93*	i	i	i	i	i	i
O=C(NCCc1ccccc1)C(NS(=O)(=O)c1cccc2nsnc12)c1ccccc1 (stereo unspecified)	i	i	-4.71*	i	i	i	i	i	i
Cc1cc2nc(CO)[nH]c2cc1C	i	i	i	i	i	/	/	/	/
CC(C(Sc1ccccc1N)c1ccccc1)[N+](=O)[O-] (stereo unspecified)	i	i	i	i	i	/	/	/	/
CCNC(=O)CSc1nnc(-c2ccccc2Br)n1-c1cccc(C(F)(F)F)c1	i	i	i	i	i	/	/	/	/
COC(=O)C1(C)NC(c2ccc(O)cc2)C2C(=O)N(c3ccc(C)cc3)C(=O)C21 (stereo unspecified)	i	i	i	i	i	/	/	/	/
CCCCCn1c(=O)c2ccccc2n2c(=S)[nH]nc12	i	i	i	i	i	/	/	/	/
COc1ccc(N=Cc2oc3ccc4ccccc4c3c2O)cc1	i	i	-5.08*	i	i	51.2%*	i	i	i
CC(Oc1ccccc1Cl)c1nnc(N)s1 (stereo unspecified)	i	i	-7.82*	i	i	i	i	i	i
OCC[C@H]1C[C@@H](O)[C@H](O)[C@]2(OCCc3ccccc32)O1	i	/	i	/	i	/	/	/	/
N#CC1CCCc2c1[nH]c1ccc([N+](=O)[O-])cc21 (stereo unspecified)	i	i	i	i	i	/	/	/	/
COCCNC(=O)CN1C(=O)NC2(CCCc3ccccc32)C1=O (stereo unspecified)	i	i	i	i	i	/	/	/	/
SMILES	MrgX1 allo act	RGS4 block	MrgX1 antag	RGS4 pot	MrgX1 agonist	MrgX1 antag conf	HEK293 Ca flux	HEK293 Ca counter	HEK293 Ca cntr2
CCCCCCCCCCOC(=O)Cn1c(COc2ccccc2OC)[n+](C)c2ccccc21	i	i	-11*	-8.41*	i	59.5%*	i	i	i
COc1ccc(CNc2nc(-c3ccccc3)nn2C(=O)c2cccs2)cc1	i	i	-4.88*	i	i	i	i	i	54.6*
CC(C)c1ccccc1NC(=O)CNCCc1ccc(C(F)(F)F)cc1	i	i	i	i	i	/	/	/	/
Cc1ccc(-n2cc(S(=O)(=O)c3ccc(C)cc3)[nH]c2=O)cc1	i	i	-4.81*	i	i	i	i	i	i
CCOC(=O)c1cnc(SC)nc1Oc1cccc(NS(=O)(=O)c2ccc(Cl)cc2)c1	i	i	-8.65*	i	i	72.9%*	i	i	i
CN(C)C1C(=O)c2ccccc2C1=O	i	i	-4.96*	i	i	i	i	i	i
COc1ccccc1N1CCN(CC(O)c2ccc3cc[nH]c3c2)CC1 (stereo unspecified)	i	i	-9.84*	i	i	i	i	i	i
CC(=O)Nc1nc(C(=O)O)cs1	i	i	-4.95*	i	i	81.0%*	i	i	i
COc1cccc(-c2nnc(SCC(=O)Nc3ccc4c(c3)OCCO4)n2Cc2ccco2)c1	i	i	-6.39*	i	i	i	i	i	i
CCc1c(C)c(C#N)c2nc3ccccc3n2c1NCc1ccccn1	i	i	i	i	i	/	/	/	/
O=C(NCCCN1CCCC1)Nc1ccccc1[N+](=O)[O-]	i	i	i	i	i	/	/	/	/
O=C(Nc1ccccc1)c1ccc2nc(-c3ccco3)c(-c3ccco3)nc2c1	i	i	-4.56*	i	i	79.0%*	i	i	i
COc1cc(NC(=O)c2ccccc2F)ccc1NC(=O)c1cc2ccccc2o1	i	i	i	i	i	/	/	/	/
Cc1ccc(S(=O)(=O)n2nnc3ccccc32)c(C)c1C	i	i	-4.8*	i	i	i	i	i	i
